Measured values from ChEMBL document CHEMBL1240474, “Pharmacological evaluation and characterizations of newly synthesized 1,2,4-triazoles” (2010).
In brackets after ≈: the same amount, converted by molar mass.

Columns and labels:
Assay type in all cases: functional
Streptococcus pyogenes = experiment: Antibacterial activity against Streptococcus pyogenes MTCC 442 by broth microdilution method
Summary of the method: (§1)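 Serial dilutions in Mueller Hinton broth, drugs diluted in DMSO from a 2000 µg/ml stock, inoculum adjusted by turbidity to 10⁸ CFU/ml, ampicillin as reference. Primary screen at 500, 250 and 125 µg/ml; actives retested at 100 down to 1.5625 µg/ml. Incubated overnight at 37 °C.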

Pseudomonas aeruginosa = experiment: Antibacterial activity against Pseudomonas aeruginosa MTCC 2488 by broth microdilution method; summary of the method: as §1
Escherichia coli = experiment: Antibacterial activity against Escherichia coli MTCC 443 by broth microdilution method; summary of the method: as §1
Aspergillus clavatus = experiment: Antifungal activity against Aspergillus clavatus MTCC 1323 by broth microdilution method
[1] = tested on: Mycobacterium tuberculosis; experiment: Antimycobacterial activity against Mycobacterium tuberculosis H37Rv after up to 28 days; conditions: 672 h
Summary of the method: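 Lowenstein-Jensen agar dilution against M. tuberculosis H37Rv. Compounds were made up as 2000 µg/ml DMSO stocks and added to liquid L.J. medium at primary levels of 1000, 500 and 250 µg/ml and secondary levels of 200–3.25 µg/ml. The medium was inspissated, held 24 h at 37 °C, then streaked with bacilli from saline suspension. Growth was read at 12, 22 and 28 days against drug-free controls. MIC was the lowest concentration giving no colonies or fewer than 20.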

Staphylococcus aureus = experiment: Antibacterial activity against Staphylococcus aureus MTCC 96 by broth microdilution method; summary of the method: as §1
Aspergillus niger = experiment: Antifungal activity against Aspergillus niger MTCC 282 by broth microdilution method
[2] = tested on: Mycobacterium tuberculosis; experiment: Antimycobacterial activity against Mycobacterium tuberculosis H37Rv at MIC concentration after up to 28 days
Candida albicans = experiment: Antifungal activity against Candida albicans MTCC 227 by broth microdilution method

SMILES	MIC (Streptococcus pyogenes)	MIC (Pseudomonas aeruginosa)	MIC (Escherichia coli)	MIC (Aspergillus clavatus)	MIC [1]	MIC (Staphylococcus aureus)	MIC (Aspergillus niger)	inhibition (INH) [2]	MIC (Candida albicans)
NNc1nc2ccc(F)cc2s1	250 µg/mL (≈ 1360 µM)	250 µg/mL (≈ 1360 µM)	250 µg/mL (≈ 1360 µM)	> 1000 µg/mL	250 µg/mL (≈ 1360 µM)	500 µg/mL (≈ 2730 µM)	> 1000 µg/mL	98%	250 µg/mL (≈ 1360 µM)
NNc1nc2ccc(Br)cc2s1	500 µg/mL (≈ 2050 µM)	500 µg/mL (≈ 2050 µM)	500 µg/mL (≈ 2050 µM)	500 µg/mL (≈ 2050 µM)	500 µg/mL (≈ 2050 µM)	250 µg/mL (≈ 1020 µM)	500 µg/mL (≈ 2050 µM)	97%	500 µg/mL (≈ 2050 µM)
NNc1nc2ccc([N+](=O)[O-])cc2s1	500 µg/mL (≈ 2380 µM)	250 µg/mL (≈ 1190 µM)	250 µg/mL (≈ 1190 µM)	1000 µg/mL (≈ 4760 µM)	250 µg/mL (≈ 1190 µM)	500 µg/mL (≈ 2380 µM)	500 µg/mL (≈ 2380 µM)	99%	500 µg/mL (≈ 2380 µM)
Cc1ccc2nc(NN)sc2c1	250 µg/mL (≈ 1390 µM)	500 µg/mL (≈ 2790 µM)	100 µg/mL (≈ 558 µM)	> 1000 µg/mL	1000 µg/mL (≈ 5580 µM)	250 µg/mL (≈ 1390 µM)	1000 µg/mL (≈ 5580 µM)	98%	250 µg/mL (≈ 1390 µM)
COc1ccc2nc(NN)sc2c1	250 µg/mL (≈ 1280 µM)	125 µg/mL (≈ 640 µM)	62.5 µg/mL (≈ 320 µM)	250 µg/mL (≈ 1280 µM)	50 µg/mL (≈ 256 µM)	200 µg/mL (≈ 1020 µM)	500 µg/mL (≈ 2560 µM)	99%	500 µg/mL (≈ 2560 µM)
NNc1nc2ccc(Cl)cc2s1	500 µg/mL (≈ 2500 µM)	125 µg/mL (≈ 626 µM)	100 µg/mL (≈ 501 µM)	250 µg/mL (≈ 1250 µM)	200 µg/mL (≈ 1000 µM)	500 µg/mL (≈ 2500 µM)	200 µg/mL (≈ 1000 µM)	99%	250 µg/mL (≈ 1250 µM)
Cc1cccc2sc(NN)nc12	500 µg/mL (≈ 2790 µM)	250 µg/mL (≈ 1390 µM)	250 µg/mL (≈ 1390 µM)	200 µg/mL (≈ 1120 µM)	500 µg/mL (≈ 2790 µM)	500 µg/mL (≈ 2790 µM)	250 µg/mL (≈ 1390 µM)	98%	500 µg/mL (≈ 2790 µM)
NNc1nc2c([N+](=O)[O-])cccc2s1	250 µg/mL (≈ 1190 µM)	250 µg/mL (≈ 1190 µM)	500 µg/mL (≈ 2380 µM)	200 µg/mL (≈ 951 µM)	500 µg/mL (≈ 2380 µM)	500 µg/mL (≈ 2380 µM)	250 µg/mL (≈ 1190 µM)	98%	200 µg/mL (≈ 951 µM)
NNc1nc2cc(Cl)c(Cl)cc2s1	500 µg/mL (≈ 2140 µM)	125 µg/mL (≈ 534 µM)	100 µg/mL (≈ 427 µM)	1000 µg/mL (≈ 4270 µM)	250 µg/mL (≈ 1070 µM)	250 µg/mL (≈ 1070 µM)	500 µg/mL (≈ 2140 µM)	99%	500 µg/mL (≈ 2140 µM)
NNc1nc2c(Cl)cccc2s1	500 µg/mL (≈ 2500 µM)	250 µg/mL (≈ 1250 µM)	250 µg/mL (≈ 1250 µM)	500 µg/mL (≈ 2500 µM)	100 µg/mL (≈ 501 µM)	500 µg/mL (≈ 2500 µM)	500 µg/mL (≈ 2500 µM)	99%	1000 µg/mL (≈ 5010 µM)
Cc1ccc(-c2nnc(-c3cccnc3)o2)cc1	250 µg/mL (≈ 1050 µM)	100 µg/mL (≈ 421 µM)	250 µg/mL (≈ 1050 µM)	500 µg/mL (≈ 2110 µM)	500 µg/mL (≈ 2110 µM)	100 µg/mL (≈ 421 µM)	500 µg/mL (≈ 2110 µM)	98%	1000 µg/mL (≈ 4210 µM)
Cc1ccc(-c2nnc(-c3cccnc3)n2Nc2nc3ccc(F)cc3s2)cc1	100 µg/mL (≈ 248 µM)	250 µg/mL (≈ 621 µM)	250 µg/mL (≈ 621 µM)	250 µg/mL (≈ 621 µM)	200 µg/mL (≈ 497 µM)	125 µg/mL (≈ 311 µM)	500 µg/mL (≈ 1240 µM)	98%	500 µg/mL (≈ 1240 µM)
Cc1ccc(-c2nnc(-c3cccnc3)n2Nc2nc3ccc(Br)cc3s2)cc1	125 µg/mL (≈ 270 µM)	100 µg/mL (≈ 216 µM)	100 µg/mL (≈ 216 µM)	1000 µg/mL (≈ 2160 µM)	50 µg/mL (≈ 108 µM)	125 µg/mL (≈ 270 µM)	500 µg/mL (≈ 1080 µM)	99%	1000 µg/mL (≈ 2160 µM)
Cc1ccc(-c2nnc(-c3cccnc3)n2Nc2nc3ccc([N+](=O)[O-])cc3s2)cc1	125 µg/mL (≈ 291 µM)	200 µg/mL (≈ 466 µM)	100 µg/mL (≈ 233 µM)	500 µg/mL (≈ 1160 µM)	200 µg/mL (≈ 466 µM)	250 µg/mL (≈ 582 µM)	500 µg/mL (≈ 1160 µM)	98%	500 µg/mL (≈ 1160 µM)
Cc1ccc(-c2nnc(-c3cccnc3)n2Nc2nc3ccc(C)cc3s2)cc1	100 µg/mL (≈ 251 µM)	250 µg/mL (≈ 627 µM)	125 µg/mL (≈ 314 µM)	> 1000 µg/mL	50 µg/mL (≈ 125 µM)	100 µg/mL (≈ 251 µM)	1000 µg/mL (≈ 2510 µM)	99%	500 µg/mL (≈ 1250 µM)
COc1ccc2nc(Nn3c(-c4ccc(C)cc4)nnc3-c3cccnc3)sc2c1	250 µg/mL (≈ 603 µM)	125 µg/mL (≈ 302 µM)	250 µg/mL (≈ 603 µM)	1000 µg/mL (≈ 2410 µM)	62.5 µg/mL (≈ 151 µM)	250 µg/mL (≈ 603 µM)	500 µg/mL (≈ 1210 µM)	99%	250 µg/mL (≈ 603 µM)
Cc1ccc(-c2nnc(-c3cccnc3)n2Nc2nc3ccc(Cl)cc3s2)cc1	500 µg/mL (≈ 1190 µM)	125 µg/mL (≈ 298 µM)	250 µg/mL (≈ 597 µM)	250 µg/mL (≈ 597 µM)	100 µg/mL (≈ 239 µM)	500 µg/mL (≈ 1190 µM)	500 µg/mL (≈ 1190 µM)	99%	500 µg/mL (≈ 1190 µM)
Cc1ccc(-c2nnc(-c3cccnc3)n2Nc2nc3c(C)cccc3s2)cc1	250 µg/mL (≈ 627 µM)	500 µg/mL (≈ 1250 µM)	250 µg/mL (≈ 627 µM)	200 µg/mL (≈ 502 µM)	500 µg/mL (≈ 1250 µM)	500 µg/mL (≈ 1250 µM)	250 µg/mL (≈ 627 µM)	98%	100 µg/mL (≈ 251 µM)
Cc1ccc(-c2nnc(-c3cccnc3)n2Nc2nc3c([N+](=O)[O-])cccc3s2)cc1	250 µg/mL (≈ 582 µM)	25 µg/mL (≈ 58.2 µM)	12.5 µg/mL (≈ 29.1 µM)	500 µg/mL (≈ 1160 µM)	50 µg/mL (≈ 116 µM)	500 µg/mL (≈ 1160 µM)	500 µg/mL (≈ 1160 µM)	99%	1000 µg/mL (≈ 2330 µM)
Cc1ccc(-c2nnc(-c3cccnc3)n2Nc2nc3cc(Cl)c(Cl)cc3s2)cc1	500 µg/mL (≈ 1100 µM)	500 µg/mL (≈ 1100 µM)	100 µg/mL (≈ 221 µM)	250 µg/mL (≈ 551 µM)	100 µg/mL (≈ 221 µM)	250 µg/mL (≈ 551 µM)	500 µg/mL (≈ 1100 µM)	99%	200 µg/mL (≈ 441 µM)
Cc1ccc(-c2nnc(-c3cccnc3)n2Nc2nc3c(Cl)cccc3s2)cc1	500 µg/mL (≈ 1190 µM)	500 µg/mL (≈ 1190 µM)	125 µg/mL (≈ 298 µM)	1000 µg/mL (≈ 2390 µM)	25 µg/mL (≈ 59.7 µM)	250 µg/mL (≈ 597 µM)	> 1000 µg/mL	99%	500 µg/mL (≈ 1190 µM)
CC1(C)S[C@@H]2[C@H](NC(=O)[C@H](N)c3ccccc3)C(=O)N2[C@H]1C(=O)O [AMPICILLIN]	100 µg/mL (≈ 286 µM)	100 µg/mL (≈ 286 µM)	100 µg/mL (≈ 286 µM)			250 µg/mL (≈ 715 µM)			
COC1=CC(=O)C[C@@H](C)[C@]12Oc1c(Cl)c(OC)cc(OC)c1C2=O [GRISEOFULVIN]				100 µg/mL (≈ 283 µM)			100 µg/mL (≈ 283 µM)		500 µg/mL (≈ 1420 µM)
CO[C@H]1/C=C/O[C@@]2(C)Oc3c(C)c(O)c4c(O)c(c(/C=N/N5CCN(C)CC5)c(O)c4c3C2=O)NC(=O)/C(C)=C\C=C\[C@H](C)[C@H](O)[C@@H](C)[C@@H](O)[C@@H](C)[C@H](OC(C)=O)[C@@H]1C [RIFAMPIN]					40 µg/mL (≈ 48.6 µM)			98%	
